We go through 20 compounds from ChEMBL document CHEMBL1156546, “Synthesis and positive inotropic activity of N-(4,5-dihydro-[1,2,4]triazolo[4,3-a]quinolin-7-yl)-2-(piperazin-1-yl)acetamide derivatives” (2008).

For assay [1], the species on record is Oryctolagus cuniculus. The experiment in a line: Inotropic effect on isolated rabbit heart assessed as increase in left atrium stroke volume. Details: concentration or dose not given beside the values. In kind it is functional, Cardiac atrium. In short, it runs like this: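 Isolated perfused rabbit left atrium, HEPES buffer pH 7.4 (mM: 118 NaCl, 4.7 KCl, 2.5 CaCl2, 1.2 MgCl2, 25 NaHCO3, 10 glucose, 10 HEPES; 0.1% BSA) pumped at 1.25 mL/min. 60 min stabilization, pacing 1.5 Hz. Single dose 3×10^-5 M (DMSO stock diluted in buffer) after control cycle; 12-min cycles, stroke volume read every 2 min. Reported as % stroke volume increase, means ± SE, ANOVA.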

The species entered for assay [2] is Oryctolagus cuniculus. The experiment in a line: Chronotropic effect on isolated rabbit heart assessed as change in heart beats. The format is functional. Summed up:
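Heart rate measured in isolated rabbit hearts from the electrocardiogram in a volume conduction model. Samples at 3×10^-5 M, dissolved in DMSO and diluted in HEPES buffer. Rate recorded before (control) and after sample. Means ± SE, repeated measures compared by ANOVA, P < 0.05.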

Active and inactive are the calls of the source. The rule behind the calls is not given here.

For `COc1cc(CN2CCN(CC(=O)Nc3ccc4c(c3)CCc3nnc(C)n3-4)CC2)ccc1OCc1ccccc1`, the Activity in assay [1] turned out to be 9%; in assay [2], 111.5 bpm. On the same counts, the results for `O=C(CN1CCN(Cc2ccc3c(c2)OCO3)CC1)Nc1ccc2c(c1)CCc1nnc(Cc3ccccc3)n1-2` are 5.2% and 89.2 bpm. Regarding `Cc1nnc2n1-c1ccc(NC(=O)CN3CCN(Cc4ccccc4Br)CC3)cc1CC2`, the outcome in assay [1] (Cardiac atrium) was inactive.

Turning to `O=C(CN1CCN(C(=O)c2ccccc2)CC1)Nc1ccc2c(c1)CCc1nnc(Cc3ccccc3)n1-2`, in assay [1] (Cardiac atrium), the outcome was inactive. On the same count and under the same terms, to `Cc1nnc2n1-c1ccc(NC(=O)CN3CCN(C(=O)c4cccc(Cl)c4)CC3)cc1CC2` belongs “inactive”.

`Cc1cccc(C(=O)N2CCN(CC(=O)Nc3ccc4c(c3)CCc3nnc(C)n3-4)CC2)c1`: the Activity in assay [1] is reported as 8.8%. Turning to `CC(=O)N1CCN(CC(=O)Nc2ccc3c(c2)CCc2nnc(C)n2-3)CC1`, the outcome in assay [1] (Cardiac atrium) was inactive. As to `Cc1ccc(C(=O)N2CCN(CC(=O)Nc3ccc4c(c3)CCc3nnc(C)n3-4)CC2)cc1`, the Activity in assay [1] came to 1.3%. As to `Cc1nnc2n1-c1ccc(NC(=O)CN3CCN(Cc4ccc5c(c4)OCO5)CC3)cc1CC2`, the results for the Activity in assay [1] and in assay [2] were 5.1% and 136.9 bpm, respectively. As for `O=C(CN1CCN(Cc2ccccc2)CC1)Nc1ccc2c(c1)CCc1nnc(Cc3ccccc3)n1-2`, the Activity came to 13.2% in assay [1] and 109.3 bpm in assay [2]. `Cc1ccc(C(=O)N2CCN(CC(=O)Nc3ccc4c(c3)CCc3nnc(Cc5ccccc5)n3-4)CC2)cc1`: the Activity in assay [1] worked out at 0.7%. The same measure, in the same setting: to `Cc1cccc(C(=O)N2CCN(CC(=O)Nc3ccc4c(c3)CCc3nnc(Cc5ccccc5)n3-4)CC2)c1` belongs 0.5%; to `O=C(CN1CCN(C(=O)c2cccc(Cl)c2)CC1)Nc1ccc2c(c1)CCc1nnc(Cc3ccccc3)n1-2`, 2.4%; to `Cc1[nH]c(=O)c(C#N)cc1-c1ccncc1` [MILRINONE], 4.7%.

Take `Cc1nnc2n1-c1ccc(NC(=O)CN3CCN(C(=O)c4cccc([N+](=O)[O-])c4)CC3)cc1CC2`: the result in assay [1] (Cardiac atrium) was inactive. Still for that read-out and setting: the same measure for `Cc1nnc2n1-c1ccc(NC(=O)CN3CCN(C(=O)c4ccccc4)CC3)cc1CC2`: “inactive”.

As to `COc1ccc(CN2CCN(CC(=O)Nc3ccc4c(c3)CCc3nnc(C)n3-4)CC2)cc1`, the Activity in assay [1] stood at 10.1%; in assay [2] it was 105.6 bpm.

Regarding `Cc1nnc2n1-c1ccc(NC(=O)CN3CCN(C(=O)c4ccc([N+](=O)[O-])cc4)CC3)cc1CC2`, the result in assay [1] (Cardiac atrium) was inactive. `COc1ccc(C(=O)N2CCN(CC(=O)Nc3ccc4c(c3)CCc3nnc(C)n3-4)CC2)cc1OC`: the results for the Activity in assay [1] and in assay [2] were 5.3% and 129.2 bpm, respectively. For `Cc1nnc2n1-c1ccc(NC(=O)CN3CCN(Cc4ccccc4)CC3)cc1CC2`, in assay [1] (Cardiac atrium), the result was inactive.
